Reference: ChEMBL document CHEMBL1833911, “Diastereoselective synthesis and bioactivity of long-chain anti-2-amino-3-alkanols” (Eur J Med Chem, 2011)
Active and inactive are the calls of the source. The rule behind the calls is not given here.

Tested on: not listed separately
Assay: Growth inhibition of human SHG44 at 10 uM after 24 hrs by cell counting kit-8 assay
Format: functional
Conditions: SHG-44, 24 h, read-out: GI
Summary of the method: (§1)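 SHG-44 glioblastoma cells were maintained in DMEM with 10% FBS and penicillin/streptomycin at 37 °C under 5% CO2. They were seeded at 5000/well in DMEM with 1% FBS and grown overnight, then exposed for 24 h to compound (0.1–100 μM) or 0.1% DMSO vehicle. CCK-8 was added for 2 h at 37 °C and A450 read. Results were from triplicates, expressed as % of vehicle.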

Structure (SMILES)	inhibition of growth at 10 µM
CCCCCCCCC[C@H](O)[C@H](N)CO	60%
CCCCCCCCC[C@@H](O)[C@H](C)N	80%
CCCCCCCCCCC[C@@H](O)[C@H](C)N [XETOAMINOL C]	100%

Tested on: SHG44
Assay: Antiproliferative activity against human SHG44 cells at 0.1 to 100 uM after 24 hrs by cell counting kit-8 assay
Format: functional, cell-based
Conditions: not given
Summary of the method: as §1

Structure (SMILES)	Activity
CC(C)CCCCCCC[C@H](O)[C@@H](C)N	inactive
CCC/C=C\CCCC[C@H](O)[C@@H](C)N	inactive

Species: Homo sapiens
Assay: Cytotoxicity against human SHG44 at 50 uM after 24 hrs by cell counting kit-8 assay
Format: functional
Conditions: not given
Summary of the method: as §1

Structure (SMILES)	Activity
CCCCCCCCC[C@H](O)[C@H](N)CO	Active
CCCCCCCCC[C@@H](O)[C@H](C)N	Active
CC(C)CCCCCCC[C@H](O)[C@@H](C)N	Active
CCC/C=C\CCCC[C@H](O)[C@@H](C)N	Active
CCCCCCCCCCC[C@@H](O)[C@H](C)N [XETOAMINOL C]	Active
CCCCCCCCC[C@H](O)[C@@H](C)N	Active

Tested on: not listed separately
Assay: Antiproliferative activity against human SHG44 cells after 24 hrs by cell counting kit-8 assay
Format: functional, cell-based
Conditions: SHG-44, 24 h
Summary of the method: as §1

Structure (SMILES)	IC50
CCCCCCCCC[C@H](O)[C@H](N)CO	4.41 µM
CCCCCCCCC[C@@H](O)[C@H](C)N	7.96 µM
CCCCCCCCCCC[C@@H](O)[C@H](C)N [XETOAMINOL C]	4.5 µM
